{
  "source": "paper PMC2992437",
  "about": "(ACS chemical neuroscience, 2010)",
  "key": {"[1]": {"tested_on": "NPS induced hyperlocomotion", "settings": "cited from earlier work"}, "NPSR [2]": {"target": "T1, NPSR (Homo sapiens, UniProt Q6W5P4)", "T1 sequence (Q6W5P4 1-371)": "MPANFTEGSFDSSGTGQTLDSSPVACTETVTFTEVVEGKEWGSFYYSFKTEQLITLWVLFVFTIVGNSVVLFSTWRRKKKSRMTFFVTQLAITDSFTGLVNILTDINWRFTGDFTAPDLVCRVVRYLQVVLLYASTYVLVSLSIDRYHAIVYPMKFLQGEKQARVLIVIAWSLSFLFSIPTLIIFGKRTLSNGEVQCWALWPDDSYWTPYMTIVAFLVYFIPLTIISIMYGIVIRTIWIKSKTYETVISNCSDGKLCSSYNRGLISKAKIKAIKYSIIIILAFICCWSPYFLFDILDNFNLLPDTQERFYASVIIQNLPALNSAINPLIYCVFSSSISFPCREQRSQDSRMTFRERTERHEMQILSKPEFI", "test": "Radioligand binding assay, displacement of [125I]Y10-NPS on CHO-NPSR cells", "procedure,_shortened": "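Whole CHO-NPSR cells at about 95% confluence were washed with PBS. They were then incubated for 90 min at room temperature in DMEM with 0.1% BSA, 0.15 nM [125I]Y10-NPS and increasing concentrations of unlabeled human NPS or test compound. Nonspecific binding was taken with 1 μM NPS. Cells were washed in ice-cold PBS, lysed in 1 N NaOH and gamma-counted. Experiments were run in duplicate.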"}, "NPSR [3]": {"target": "T1, NPSR", "test": "cAMP assay", "type": "cell-based", "settings": "Table 5"}, "NPSR [4]": {"target": "T1, NPSR", "test": "Intracellular calcium assay", "type": "cell-based"}},
  "note": "Where two headings read alike, the source gives them in different places.",
  "data": [
    {"smiles": "O=C1OC(c2ccccc2)(c2ccccc2)N2CCN(C(=O)NCc3ccc(F)cc3)CC12", "note": "(centres unmarked) [Compound 1, N-(4-fluorobenzyl)-1-oxo-3,3-diphenyltetrahydro-1H-oxazolo[3,4-a]pyrazine-7(3H)-carboxamide]", "values": [
      {"measurement": "effect on NPS induced hyperlocomotion", "setting": "[1]; mice", "value": "partially reduce the NPS induced hyperlocomotion"}
    ]},
    {"smiles": "CCC(C)(CCN1CCOCC1)N(Cc1cc2ccccc2n(C)c1=O)C(=O)C1CCCCC1", "note": "(centres unmarked) [Compound 2, N-(3-methyl-1-morpholinopentan-3-yl)-N-((1-methyl-2-oxo-1,2-dihydroquinolin-3-yl)methyl)cyclohexanecarboxamide]", "values": [
      {"measurement": "effect on NPS induced hyperlocomotion", "setting": "[1]; initial pharmacological results", "value": "capacity to reduce the NPS induced hyperlocomotion"}
    ]},
    {"smiles": "COc1ccc(C2c3c(ncn(CCN4CCOCC4)c3=N)Oc3ccc4ccccc4c32)cc1OC", "note": "(centres unmarked) [Compound 3a, 10-(2-morpholinoethyl)-12-(3,4-dimethoxyphenyl)-12H-naphtho[1',2':5,6]pyrano[2,3-d]pyrimidin-11-imine]", "values": [
      {"measurement": "Ki", "setting": "NPSR [2]", "value": 210, "unit": "nM"}
    ]},
    {"smiles": "COc1cccc(C2c3c(ncn(-c4ccccc4C#N)c3=N)Oc3ccc4ccccc4c32)c1", "note": "(centres unmarked) [Compound 3aa, 10-(2-Cyanophenyl)-12-(3-methoxyphenyl)-12H-naphtho[1',2':5,6]pyrano[2,3-d]pyrimidin-11-imine]", "values": [
      {"measurement": "cAMP activity (in words)", "setting": "NPSR [3]", "value": "no cAMP activity"}
    ]},
    {"smiles": "COc1ccc(C2c3c(N)nc(Cc4ccccc4)nc3Oc3ccc4ccccc4c32)cc1OC", "note": "(centres unmarked) [Compound 10a]", "values": [
      {"measurement": "IC50", "setting": "NPSR [4]", "value": "> 30", "unit": "µM"}
    ]}
  ]
}
